KCNK3 inh – human KCNK3 channel inhibitors, primary screen, CHO cells, FluxOR thallium flux, B-score; actives 0.84% (n = 340,000); FluxOR fluorescence; stronger effect = lower value; Potassium channel subfamily K member 3 (Homo sapiens), O14649; B-score at 10 µM;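 active = B-score under library mean minus 4 SD, starting fluorescence ratio at most library mean plus 5 SD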;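 note: more negative B-score means stronger inhibition of thallium flux through KCNK3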
KCNK9 inh – KCNK9 potassium channel inhibitors, primary screen, HEK293 cells, thallium flux | AID 488922, 2010 | actives 1.2% (n = 310,000) | FluxOR thallium flux fluorescence; stronger effect = lower value | B-score at 10 µM | Potassium channel subfamily K member 9 (Homo sapiens), Q9NPC2;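 active = ratio B-score over 3 SD below the library mean, with starting fluorescence within 5 SD of its mean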;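 note: negative B-score means less thallium flux so channel inhibition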
KCNQ1 act – potentiators or activators of KCNQ1 channel, primary screen, cell-based, thallium flux, high-throughput; Potassium voltage-gated channel subfamily KQT member 1 (Homo sapiens), P51787; CHO-K1 KCNQ1, thallium flux FluxOR fluorescence; stronger effect = higher value; B-score at 10 µM; actives 0.35% (n = 310,000); AID 2648, 2010;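 active = fluorescence ratio B-score, a plate-corrected score, at least three library SD, with initial intensity B-score within 5 SD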
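Assay system: CHO-K1 cells stably expressing KCNQ1. Medium: assay buffer for compound exposure, DMSO matched across wells. Timing: 37 °C overnight plating, 90-min dark dye load, 20-min compound pretreatment. Signal: kinetic FluxOR fluorescence, 10 s baseline plus 110 s post-stimulus.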
hERG rescue – hERG rescue from dofetilide block, primary screen, cell-based, CHO-hERG, FluxOR thallium flux, dofetilide IC70; actives 0.51% (n = 310,000); Voltage-gated inwardly rectifying potassium channel KCNH2 (Homo sapiens), Q12809; dofetilide IC70 present; activation (rescue from dofetilide block), less the hit threshold, % at 10 µM;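 active = activation above the mean of controls blocked by dofetilide plus 5 SD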;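 note: thallium influx through hERG after potassium depolarization seen as dye fluorescence rise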
Kir21 block – inhibitors of mouse Kir2.1 inward-rectifier potassium channel. Inward rectifier potassium channel 2 (Mus musculus), P35561. HEK293-Kir2.1, FluxOR thallium flux fluorescence; stronger effect = lower value. B-score at 10 µM. actives 0.85% (n = 310,000);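 active = fluorescence ratio B-score at or below minus 3 SD of library scores, with starting-brightness B-score within 2 SD, cut at about -4.2 in these data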;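 note: channel flux triggered by added potassium and thallium sulfate stimulus; B-score of peak minus minimum fluorescence over baseline after thallium stimulus; more negative B-score means stronger Kir2.1 block with less thallium influx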
Target sequence (P35561 whole entry, looked up): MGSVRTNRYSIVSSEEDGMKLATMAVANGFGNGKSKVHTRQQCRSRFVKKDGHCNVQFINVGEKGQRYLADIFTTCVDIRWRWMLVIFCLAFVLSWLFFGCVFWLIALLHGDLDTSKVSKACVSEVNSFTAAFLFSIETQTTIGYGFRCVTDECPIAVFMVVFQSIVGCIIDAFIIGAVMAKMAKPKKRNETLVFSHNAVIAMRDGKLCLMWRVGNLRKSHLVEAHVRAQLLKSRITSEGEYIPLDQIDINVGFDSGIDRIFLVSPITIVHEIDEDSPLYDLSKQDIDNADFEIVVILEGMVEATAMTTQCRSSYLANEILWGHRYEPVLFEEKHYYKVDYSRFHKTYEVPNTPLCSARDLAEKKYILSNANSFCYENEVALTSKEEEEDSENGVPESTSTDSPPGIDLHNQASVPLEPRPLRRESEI
KCNQ1 inh – inhibitors of human KCNQ1 channel, primary screen, cell-based, thallium flux, high-throughput. Potassium voltage-gated channel subfamily KQT member 1 (Homo sapiens), P51787. CHO-K1 KCNQ1, FluxOR thallium flux fluorescence; stronger effect = higher value. B-score at 10 µM. actives 1.3% (n = 310,000). AID 2642, 2010;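 active = compounds whose thallium flux B-score, printed positive for inhibition, exceeds three library SD while starting fluorescence stays within three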;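 note: channel opened by potassium depolarization with thallium stimulus after 20 min compound exposure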
Of the large screens only hits and unclear results are named; the others gave an inactive call. An excerpt weighted towards active compounds, which were near 3.7% of everything screened.

CO/N=C(/CS(=O)c1ccc(Br)cc1)c1ccc(OC)cc1 (centres undefined)	Kir21 block -8.9
CC(C)OCCCNC(=O)c1ccc(NC(=O)C2CCCO2)cc1 (centres undefined)	none
COc1cccc(C(=O)NCC2(c3ccccc3)CCCC2)c1OC	none
COc1cc(/C=C(\C#N)C(=O)NCC2CCCO2)ccc1OCCC(C)C (centres undefined)	none
CC(C)C(=O)Nc1ccc2c(c1)Cc1cc(NC(=O)C(C)C)ccc1-2	hERG rescue 6.0
CCOc1ccc(S(=O)(=O)N2CCC(C(=O)OC(C)C(=O)N(C)C3CCCCC3)CC2)cc1 (centres undefined)	none
CCCCCCCCNC(C)C(O)c1ccc(SC(C)C)cc1 (centres undefined)	KCNQ1 inh 6
COCCn1c(=S)[nH]c2sc3c(c2c1=O)CCC(C)C3 (centres undefined)	KCNQ1 act 60, hERG rescue 27
COCCCn1c(=S)[nH]c2sc3c(c2c1=O)CCCS3	hERG rescue 19
COc1cc(/C=C2/C(=O)NN(c3ccccc3)C2=O)cc(Br)c1O	hERG rescue 6.8
O=C(CN1CCSC1=NCc1ccccc1)c1ccccc1	none
CCC(=O)c1ccccc1OCCN1C(=O)NC(C)(C)C1=O	none
COc1cccc(/C=C2\C(=O)N(c3cccc(C)c3)C(=O)c3ccccc32)c1	Kir21 block -9.2
CC1=CC2=NC(=O)/C(=C\c3cc(C)n(-c4cccc(Cl)c4)c3C)C(=N)N2O1	none
O=C(C[C@@H]1C/C=C\C[C@H](NC(=O)OCC2c3ccccc3-c3ccccc32)C(=O)O[C@H](c2ccccc2)CNC1=O)NCCO	none (no result: KCNK9 inh, KCNQ1 act, hERG rescue, Kir21 block, KCNQ1 inh)
O=C(Nc1nc(-c2ccco2)cs1)c1ccccc1	none
CSC(C(=O)c1cc2ccccc2o1)c1ccccc1 (centres undefined)	KCNQ1 act 15
CC(=O)c1sc(NC(=O)c2cnc(Cl)c(Cl)c2)nc1C	KCNQ1 inh 9
O=C1c2ccccc2C2(c3cc(C(F)(F)F)cc(C(F)(F)F)c3)NCCN12 (centres undefined)	KCNQ1 act 14
COc1ccc(Cn2c(=O)oc3ccc(C)cc32)cc1OC	Kir21 block -4.23
O=C1S/C(=C\c2ccc(O)c([N+](=O)[O-])c2)C(=O)N1Cc1cccc([N+](=O)[O-])c1	KCNQ1 inh 11
CN1C(=O)/C(=C/c2cc(N=Nc3ccccc3)ccc2O)SC1=S	KCNQ1 inh 7
CCOC(=O)C(Cc1ccccc1)C(=O)Nc1ccc(NC(=O)C(Cc2ccccc2)C(=O)OCC)cc1 (centres undefined)	none
O=C(OCc1cccc([N+](=O)[O-])c1)c1ccc2ccccc2n1	hERG rescue 5.2
N#Cc1c(/N=C/c2cccs2)sc2c1CCCCC2	KCNQ1 inh 6
CCOc1ccc(-n2cnc3sc(C)c(C)c3c2=O)cc1	hERG rescue 5.6
Cc1cc(Cl)ccc1OC(C)C(=O)Nc1ccc(S(=O)(=O)N2CCOCC2)cc1 (centres undefined)	none
CC(=O)c1ccc(OC(=O)CN2C(=O)c3ccccc3C2=O)cc1	none
CC(C)(C)C(=O)Nc1sc(-c2ccccc2)cc1C(=O)O	none
Oc1ccc(Oc2ccc(Oc3ccc(O)cc3)cc2)cc1	KCNK9 inh -6.91, KCNQ1 inh 13
CCC(C)NC(=O)c1cccc(OCc2c(C)noc2C)c1 (centres undefined)	none
O=C(CCNc1cccc(F)c1)c1cccc([N+](=O)[O-])c1	KCNQ1 inh 8
O=c1cc(CNc2cc(C(F)(F)F)cc(C(F)(F)F)c2)nc2sccn12	KCNK9 inh -7.4
Cc1cc(SCc2ccc(Br)cc2)nc(=O)[nH]1	none
Fc1ccccc1C1CC(c2ccco2)=Nc2ccccc2S1 (centres undefined)	KCNK9 inh -6.9
COc1ccccc1CNCC(O)(c1ccc(Cl)cc1)c1ccc(Cl)cc1	none
COC(=O)c1ccccc1NC(=O)C1CCN(S(=O)(=O)c2cc(C)ccc2OC)CC1	none
Cc1cc(/C=C2\SC(=S)N(C)C2=O)c(C)n1-c1cccc(O)c1	KCNK9 inh -6.8
Cc1ccc(-c2csc3nc[nH]c(=S)c23)cc1C	KCNQ1 act 24, hERG rescue 56
CCN(CC)S(=O)(=O)c1cccc(C(=O)NC(C(=O)NC2=NCCS2)C(C)C)c1 (centres undefined)	none
C=CCn1c(SCC(=O)N2c3ccccc3Sc3ccccc32)nnc1-c1ccco1	none
CNCCCCOc1ccc(C(C)(C)C)cc1Cl	Kir21 block -4.9
C/C(=N\NS(=O)(=O)c1ccc(C(C)(C)C)cc1)c1ccccc1	KCNQ1 inh 6
O=C(CCN1CCOCC1)NNC(=O)c1ccc(Cl)c([N+](=O)[O-])c1	none (no result: KCNK9 inh, KCNQ1 act, hERG rescue, Kir21 block, KCNQ1 inh)
COc1cc(/C=C2\SC(c3ccccc3)=NC2=O)cc(Cl)c1O	KCNK3 inh -10
Cc1ccc(OCCC(=O)OCC(=O)NC(=O)c2ccccc2)cc1	none
CCN(CC)CCN1c2ccccc2Sc2ccccc21	Kir21 block -4.67
COc1ccc(-c2ncccc2OC(=O)C23CC4CC(CC(C4)C2)C3)cc1OC	none
Oc1c(Br)cc(Br)cc1C=Nc1ccc2c(c1)OCCO2	KCNQ1 act 14
C=CC[C@H]1CC(C)=C[C@H](CC=C)N1C(=O)c1cc(COc2ccccc2SC)on1	KCNQ1 inh 8
O=C(NNC(=O)c1ccncc1)Nc1cc(Cl)ccc1Cl	none (no result: KCNK9 inh, KCNQ1 act, hERG rescue, Kir21 block, KCNQ1 inh)
Cc1ccc(C)c2nc3sc(C(=O)N4CCOCC4)c(N)c3cc12	none
CCCCn1c2c(c(=N)c3c1CCC3)CCC2	none (no result: KCNK9 inh, KCNQ1 act, hERG rescue, Kir21 block, KCNQ1 inh)
CCOC(=O)c1[nH]c(C=O)c(C(=O)OCC)c1C	KCNQ1 act 13, hERG rescue 4.9
CCC1Oc2ccccc2N(CC(=O)NC2CC2)C1=O (centres undefined)	none
CC(C)C(c1nnnn1Cc1ccccc1)N(Cc1ccco1)Cc1cccs1 (centres undefined)	none
Cc1ccsc1C(=O)N1CCCC(CCC(=O)N2CCN(c3ccccn3)CC2)C1 (centres undefined)	none
CCCNC(=O)c1ccccc1NC(=O)c1ccc(CSc2ccccc2)cc1	KCNQ1 inh 6
CCc1ccc(C(O)(CNCc2ccccc2)c2ccccc2)cc1 (centres undefined)	Kir21 block -8.9
O=C(c1cc(-c2ccccc2)on1)N1CCCC1	hERG rescue 5.0
Cc1nc2sccn2c1-c1csc(NCc2ccccc2)n1	KCNQ1 inh 6
O=C(Cn1ncc2c(=O)oc3ccccc3c21)N1CCN(C(=O)c2ccco2)CC1	KCNQ1 act 8
CSC(=S)N/N=C/c1ccc(N(C)C)cc1	KCNQ1 act 9
